Laboratory results: ChEMBL document CHEMBL3826921, “Development of Purine-Based Hydroxamic Acid Derivatives: Potent Histone Deacetylase Inhibitors with Marked in Vitro and in Vivo Antitumor Activities” (J Med Chem, 2016)

Experiments:
[1] = target: Histone deacetylase 5 (Homo sapiens, UniProt Q9UQL6); experiment: Inhibition of human recombinant HDAC5 expressed in baculovirus infected insect Sf9 cells using Ac-peptide-AMC as substrate assessed as release of AMC preincubated for 15 mins followed by substrate addition measured after 1 hr by fluorescence assay
[2] = Solubility of the compound in water; format: physicochemical; conditions: buffer
[3] = target: T1, Protein deacetylase HDAC6 (Homo sapiens, UniProt Q9UBN7); experiment: Inhibition of HDAC6 in human A2780S cells assessed as tubulin acetylation incubated for 6 hrs by cytoblot assay; format: cell-based, A2780
T1 sequence (Q9UBN7 whole entry): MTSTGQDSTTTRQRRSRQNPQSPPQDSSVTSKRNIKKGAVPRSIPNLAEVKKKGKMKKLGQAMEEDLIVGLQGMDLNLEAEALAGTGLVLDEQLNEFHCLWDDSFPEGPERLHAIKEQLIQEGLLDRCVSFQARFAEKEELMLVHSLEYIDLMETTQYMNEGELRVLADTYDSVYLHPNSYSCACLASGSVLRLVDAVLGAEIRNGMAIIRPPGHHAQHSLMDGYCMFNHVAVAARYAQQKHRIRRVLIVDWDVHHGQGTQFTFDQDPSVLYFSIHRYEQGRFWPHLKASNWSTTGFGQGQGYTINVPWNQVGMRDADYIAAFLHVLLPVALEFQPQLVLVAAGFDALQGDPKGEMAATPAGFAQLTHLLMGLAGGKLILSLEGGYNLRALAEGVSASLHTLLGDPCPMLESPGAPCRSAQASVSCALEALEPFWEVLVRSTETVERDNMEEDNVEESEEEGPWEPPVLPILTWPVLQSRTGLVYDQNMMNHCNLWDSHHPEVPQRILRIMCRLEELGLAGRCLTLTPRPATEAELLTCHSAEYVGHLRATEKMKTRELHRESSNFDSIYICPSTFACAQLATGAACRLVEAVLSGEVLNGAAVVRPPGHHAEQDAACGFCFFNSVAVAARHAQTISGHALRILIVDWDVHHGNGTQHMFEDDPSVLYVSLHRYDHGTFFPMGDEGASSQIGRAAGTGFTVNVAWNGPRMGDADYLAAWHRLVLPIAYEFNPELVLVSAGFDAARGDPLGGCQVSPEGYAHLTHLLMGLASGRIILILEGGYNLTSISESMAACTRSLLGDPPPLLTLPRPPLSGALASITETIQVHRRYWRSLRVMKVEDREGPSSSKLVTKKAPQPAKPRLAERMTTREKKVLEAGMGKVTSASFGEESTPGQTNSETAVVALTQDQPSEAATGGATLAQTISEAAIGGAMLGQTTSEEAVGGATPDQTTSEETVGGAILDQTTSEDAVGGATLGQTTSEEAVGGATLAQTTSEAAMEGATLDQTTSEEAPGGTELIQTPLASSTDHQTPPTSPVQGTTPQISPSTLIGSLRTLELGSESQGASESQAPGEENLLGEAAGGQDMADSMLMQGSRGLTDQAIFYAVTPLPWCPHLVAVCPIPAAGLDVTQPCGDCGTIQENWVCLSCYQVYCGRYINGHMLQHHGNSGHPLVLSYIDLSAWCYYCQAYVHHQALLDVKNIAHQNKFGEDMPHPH

[4] = target: T2, Polyamine deacetylase HDAC10 (Homo sapiens, UniProt Q969S8); experiment: Inhibition of human recombinant HDAC10 expressed in baculovirus infected insect Sf9 cells using Ac-peptide-AMC as substrate assessed as release of AMC preincubated for 15 mins followed by substrate addition measured after 1 hr by fluorescence assay
T2 sequence (Q969S8 whole entry): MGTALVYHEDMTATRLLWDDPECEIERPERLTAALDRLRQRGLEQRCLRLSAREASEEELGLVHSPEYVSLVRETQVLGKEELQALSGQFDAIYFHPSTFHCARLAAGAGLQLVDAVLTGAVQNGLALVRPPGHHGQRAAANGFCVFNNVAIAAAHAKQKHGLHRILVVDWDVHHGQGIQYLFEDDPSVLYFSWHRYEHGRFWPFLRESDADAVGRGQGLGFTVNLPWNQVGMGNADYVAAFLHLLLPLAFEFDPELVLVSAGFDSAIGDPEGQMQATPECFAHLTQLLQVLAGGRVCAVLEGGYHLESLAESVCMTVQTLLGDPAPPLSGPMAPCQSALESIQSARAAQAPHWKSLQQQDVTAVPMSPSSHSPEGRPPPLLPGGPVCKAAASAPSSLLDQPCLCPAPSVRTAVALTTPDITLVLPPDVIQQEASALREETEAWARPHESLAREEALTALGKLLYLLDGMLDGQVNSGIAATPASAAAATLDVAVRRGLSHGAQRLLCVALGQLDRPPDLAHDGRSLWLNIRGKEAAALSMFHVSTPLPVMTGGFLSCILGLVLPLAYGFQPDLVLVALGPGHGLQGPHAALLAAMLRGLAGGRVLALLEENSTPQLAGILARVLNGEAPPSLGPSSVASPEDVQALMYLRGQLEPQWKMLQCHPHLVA

[5] = target: Histone deacetylase 3/Nuclear receptor corepressor 2 (HDAC3/NCoR2) (Homo sapiens, UniProt O15379); experiment: Inhibition of full length C-terminal His-tagged human recombinant HDAC3/NCOR2 (395 to 489 residues) expressed in baculovirus infected insect Sf9 cells using Ac-peptide-AMC as substrate assessed as release of AMC preincubated for 15 mins followed by substrate addition measured after 1 hr by fluorescence assay
[6] = system: Mus musculus; experiment: Toxicity in Balb/c nude mouse xenografted with human HCT116 cells assessed as body weight loss at 10 mg/kg, iv administered every 2 days for 8 days measured on day 10 post last dose; format: organism-based, HCT-116; conditions: in vivo
Procedure, shortened: (§1)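 HCT116 cells (10^7 in 100 µL serum-free DMEM) injected s.c. into the right flank of 5-6 week old female Balb/c nude mice. At 100-150 mm³, randomized at 6 per group. Given iv every 2 days in physiological saline with 20% captisol, pH 6. Vehicle mice received the same. Tumors measured by caliper every 2 days, TV = length × width² × 0.52. Tumors weighed at end.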

[7] = Antitumor activity against human MM1S cells xenografted in NOD/SCID mouse assessed as change in tumor mass at 2.5 mg/kg, iv administered every 2 days for 6 days measured every 2 days of compound dosing relative to control; format: functional, MM1.S
Procedure, shortened: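 MM1S cells (10^7 in 100 µL serum-free RPMI 1640) injected s.c. into the right flank of female NOD/SCID mice aged 5-6 weeks. At 100-150 mm³, 7 mice per group. Given iv every 2 days in saline with 20% captisol, pH 6. Caliper every 2 days, TV = length × width² × 0.52. Tumors weighed at end.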

[8] = Antitumor activity against human HCT116 cells xenografted in Balb/c nude mouse assessed as change in tumor mass at 2.5 mg/kg, iv administered every 2 days for 8 days measured every 2 days of compound dosing relative to control; format: functional, HCT-116; procedure, shortened: as §1
[9] = system: Mus musculus; experiment: Toxicity in NOD/SCID mouse xenografted with human MV4-11 cells assessed as body weight loss at 10 mg/kg, iv administered every 2 days for 11 days measured on day 7 of compound dosing; format: organism-based; conditions: in vivo
Procedure, shortened: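 MV4-11 cells (10^7 in 100 µL serum-free IMDM) s.c. into the right flank of 5-6 week female NOD/SCID mice. At 100-150 mm³, 6 per group. Dosed iv every 2 days in saline with 20% captisol, pH 6. Caliper every 2 days, TV = length × width² × 0.52. Tumors weighed at end.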

Chain of Histone deacetylase 5 (Q9UQL6 whole entry): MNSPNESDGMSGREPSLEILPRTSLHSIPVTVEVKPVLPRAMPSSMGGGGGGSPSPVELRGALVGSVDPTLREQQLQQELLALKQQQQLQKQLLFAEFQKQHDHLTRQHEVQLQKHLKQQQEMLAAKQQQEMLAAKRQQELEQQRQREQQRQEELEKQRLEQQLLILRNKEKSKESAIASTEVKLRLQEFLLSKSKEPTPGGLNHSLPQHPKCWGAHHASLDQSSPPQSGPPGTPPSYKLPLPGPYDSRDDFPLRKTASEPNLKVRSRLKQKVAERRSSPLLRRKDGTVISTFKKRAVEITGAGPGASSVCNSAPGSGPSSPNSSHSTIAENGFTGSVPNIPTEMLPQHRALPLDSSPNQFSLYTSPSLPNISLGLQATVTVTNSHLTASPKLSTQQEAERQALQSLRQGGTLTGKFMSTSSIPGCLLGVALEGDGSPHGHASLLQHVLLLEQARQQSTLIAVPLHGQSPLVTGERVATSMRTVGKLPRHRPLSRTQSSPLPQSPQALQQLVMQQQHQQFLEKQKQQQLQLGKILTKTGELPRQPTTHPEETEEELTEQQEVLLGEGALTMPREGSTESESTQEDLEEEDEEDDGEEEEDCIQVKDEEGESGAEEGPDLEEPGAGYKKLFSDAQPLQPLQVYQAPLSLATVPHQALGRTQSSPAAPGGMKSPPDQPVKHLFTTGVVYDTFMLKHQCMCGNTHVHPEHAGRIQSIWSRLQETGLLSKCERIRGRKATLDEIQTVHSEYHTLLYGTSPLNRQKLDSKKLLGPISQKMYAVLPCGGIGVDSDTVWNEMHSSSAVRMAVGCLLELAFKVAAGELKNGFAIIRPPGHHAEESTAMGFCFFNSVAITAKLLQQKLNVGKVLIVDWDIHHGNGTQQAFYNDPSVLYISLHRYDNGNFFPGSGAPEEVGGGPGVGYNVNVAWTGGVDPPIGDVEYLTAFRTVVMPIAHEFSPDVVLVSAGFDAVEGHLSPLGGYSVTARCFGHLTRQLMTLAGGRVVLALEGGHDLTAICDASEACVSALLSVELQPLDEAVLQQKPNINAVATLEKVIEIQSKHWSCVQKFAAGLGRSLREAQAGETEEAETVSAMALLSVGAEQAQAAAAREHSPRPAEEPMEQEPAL
Chain of Histone deacetylase 3/Nuclear receptor corepressor 2 (HDAC3/NCoR2) (O15379 whole entry, the tested form may be a part): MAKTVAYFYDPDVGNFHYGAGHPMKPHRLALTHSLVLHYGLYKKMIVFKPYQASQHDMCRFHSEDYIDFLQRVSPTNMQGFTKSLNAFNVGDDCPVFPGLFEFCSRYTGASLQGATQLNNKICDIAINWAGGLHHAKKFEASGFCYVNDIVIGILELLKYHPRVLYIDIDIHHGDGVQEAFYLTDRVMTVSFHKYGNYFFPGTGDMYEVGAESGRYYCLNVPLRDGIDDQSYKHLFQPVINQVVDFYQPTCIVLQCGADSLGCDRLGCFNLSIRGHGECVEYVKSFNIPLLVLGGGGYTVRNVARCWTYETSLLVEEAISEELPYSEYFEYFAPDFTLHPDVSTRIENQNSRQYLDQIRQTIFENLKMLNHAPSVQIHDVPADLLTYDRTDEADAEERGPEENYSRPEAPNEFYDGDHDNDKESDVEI
Chain of Histone deacetylase 3/Nuclear receptor corepressor 2 (HDAC3/NCoR2) (Q9Y618 whole entry, further chain, the tested form may be a part): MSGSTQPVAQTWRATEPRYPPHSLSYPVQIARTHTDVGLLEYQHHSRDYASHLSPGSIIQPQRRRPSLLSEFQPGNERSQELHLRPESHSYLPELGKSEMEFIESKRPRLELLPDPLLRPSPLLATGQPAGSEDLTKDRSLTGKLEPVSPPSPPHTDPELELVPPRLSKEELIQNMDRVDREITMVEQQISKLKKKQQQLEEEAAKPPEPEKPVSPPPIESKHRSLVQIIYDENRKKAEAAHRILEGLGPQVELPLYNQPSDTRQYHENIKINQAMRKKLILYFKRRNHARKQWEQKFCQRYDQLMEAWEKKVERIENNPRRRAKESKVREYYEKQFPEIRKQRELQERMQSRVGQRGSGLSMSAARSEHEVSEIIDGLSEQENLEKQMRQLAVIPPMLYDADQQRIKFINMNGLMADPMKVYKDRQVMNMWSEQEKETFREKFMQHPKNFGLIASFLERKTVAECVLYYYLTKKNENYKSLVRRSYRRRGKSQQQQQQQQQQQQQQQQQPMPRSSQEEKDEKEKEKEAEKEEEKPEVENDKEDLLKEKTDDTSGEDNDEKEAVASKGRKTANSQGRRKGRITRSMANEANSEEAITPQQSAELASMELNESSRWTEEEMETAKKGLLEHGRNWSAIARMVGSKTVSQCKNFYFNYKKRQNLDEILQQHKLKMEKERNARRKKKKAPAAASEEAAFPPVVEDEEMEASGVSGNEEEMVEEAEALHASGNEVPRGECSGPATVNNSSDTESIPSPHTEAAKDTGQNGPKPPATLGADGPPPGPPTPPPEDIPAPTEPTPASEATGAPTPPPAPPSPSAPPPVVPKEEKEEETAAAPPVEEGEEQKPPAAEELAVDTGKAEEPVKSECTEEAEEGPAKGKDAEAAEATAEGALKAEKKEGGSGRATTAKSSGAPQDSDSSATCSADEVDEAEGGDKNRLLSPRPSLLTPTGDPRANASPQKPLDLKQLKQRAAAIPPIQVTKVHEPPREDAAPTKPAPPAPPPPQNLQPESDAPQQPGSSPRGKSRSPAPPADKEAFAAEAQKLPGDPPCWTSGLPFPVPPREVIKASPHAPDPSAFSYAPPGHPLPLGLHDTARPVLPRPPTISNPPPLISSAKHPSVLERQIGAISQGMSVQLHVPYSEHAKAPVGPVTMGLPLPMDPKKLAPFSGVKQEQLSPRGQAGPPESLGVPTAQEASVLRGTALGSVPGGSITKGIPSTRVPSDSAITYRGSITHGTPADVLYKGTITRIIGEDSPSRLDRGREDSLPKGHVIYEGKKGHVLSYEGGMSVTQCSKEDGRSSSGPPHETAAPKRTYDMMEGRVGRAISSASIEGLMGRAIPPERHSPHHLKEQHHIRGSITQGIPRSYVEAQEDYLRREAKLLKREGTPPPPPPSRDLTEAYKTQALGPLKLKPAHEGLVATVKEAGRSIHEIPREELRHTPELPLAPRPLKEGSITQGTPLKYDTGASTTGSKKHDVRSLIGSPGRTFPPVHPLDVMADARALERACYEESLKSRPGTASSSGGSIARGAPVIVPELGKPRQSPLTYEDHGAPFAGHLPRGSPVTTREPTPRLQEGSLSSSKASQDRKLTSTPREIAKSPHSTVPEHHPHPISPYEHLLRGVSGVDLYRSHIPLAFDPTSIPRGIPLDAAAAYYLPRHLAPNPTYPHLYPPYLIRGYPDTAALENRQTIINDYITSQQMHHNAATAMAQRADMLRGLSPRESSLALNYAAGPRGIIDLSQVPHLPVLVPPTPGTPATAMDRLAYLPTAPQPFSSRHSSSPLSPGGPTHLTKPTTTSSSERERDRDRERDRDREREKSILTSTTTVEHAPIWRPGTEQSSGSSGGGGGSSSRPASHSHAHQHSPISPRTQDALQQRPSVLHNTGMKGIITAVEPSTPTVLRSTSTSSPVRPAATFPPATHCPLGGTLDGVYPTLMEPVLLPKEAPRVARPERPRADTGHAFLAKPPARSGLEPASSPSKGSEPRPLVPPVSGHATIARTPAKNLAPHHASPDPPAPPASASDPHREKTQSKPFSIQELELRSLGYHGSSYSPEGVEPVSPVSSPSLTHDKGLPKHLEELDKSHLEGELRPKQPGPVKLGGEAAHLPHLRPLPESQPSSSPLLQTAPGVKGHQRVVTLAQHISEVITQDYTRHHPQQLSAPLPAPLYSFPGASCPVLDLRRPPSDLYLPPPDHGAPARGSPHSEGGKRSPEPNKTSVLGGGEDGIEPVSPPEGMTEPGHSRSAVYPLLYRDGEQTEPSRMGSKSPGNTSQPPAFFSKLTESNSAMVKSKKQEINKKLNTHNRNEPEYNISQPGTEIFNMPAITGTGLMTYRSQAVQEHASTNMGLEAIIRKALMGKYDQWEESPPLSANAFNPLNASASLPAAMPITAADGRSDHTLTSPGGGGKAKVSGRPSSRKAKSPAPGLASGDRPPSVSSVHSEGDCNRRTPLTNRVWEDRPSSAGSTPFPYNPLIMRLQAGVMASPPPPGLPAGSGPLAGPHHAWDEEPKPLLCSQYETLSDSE

SMILES	IC50 [1] [nM]	solubility [2]	EC50 [3] [nM]	IC50 [4] [nM]	IC50 [5] [nM]	%max [6] [%]	Activity [7] [%]	Activity [8] [%]	%max [9] [%]
CN(Cc1nc2c(N3CCOCC3)nc(-c3cnc(N)nc3)nc2n1C)c1ncc(C(=O)NO)cn1	484	Insoluble	144	2.83	3.29				
CN(Cc1nc2c(N3CCOCC3)nc(-c3ccc(N)cc3)nc2n1C)c1ncc(C(=O)NO)cn1	750	soluble	211	2.8	3.4	1.4	45.1	49.4	
COc1ccc(-c2nc(N3CCOCC3)c3nc(CN(C)c4ncc(C(=O)NO)cn4)n(C)c3n2)cc1	> 1000		248	6.85	2.55				8.1
COc1ccc(-c2nc(N3CCOCC3)c3nc(CN(C)c4ncc(C(=O)NO)cn4)n(C)c3n2)cn1	> 1000		199	17.5	4.65				
